The test system of one series is Bacillus cereus. As to the kind of experiment: Antimicrobial activity against Bacillus cereus ATCC 11778 after 24 hrs by broth dilution method. Format: functional. The following applies: ATCC 11778, 24 h. In a few lines:
(§1)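 Strains stored at −70 °C, grown at 30 °C on blood agar, suspended in physiological saline to OD595 0.1, diluted 10× in saline. 2 µL inoculum added to 100 µL nutrient broth with yeast extract. Peptides dissolved in ethanol (4 g/L), diluted in water (1 g/L), then two-fold in broth (64 to 1 mg/L). Incubated at 30 °C; MIC read as lowest concentration inhibiting growth at 24 h.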

A further series relates to Proteus mirabilis. The experiment in a line: Antimicrobial activity against Proteus mirabilis 1190901236 after 24 hrs by broth dilution method. It is filed as functional. The following applies: Proteus mirabilis, 1190901236, 24 h. A digest of the protocol:
as §1

Series [1] relates to Staphylococcus epidermidis. As to the kind of experiment: Antimicrobial activity against Staphylococcus epidermidis ATCC 12228 after 24 hrs by broth dilution method. Format: functional. The following applies: ATCC 12228, 24 h. A digest of the protocol: as §1
Series [2] can be described thus: Toxicity in human erythrocytes assessed as hemolytic activity after 4 hrs. The following applies: erythrocyte. It is filed as cell-based. A digest of the protocol:
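Heparinized fresh blood spun at 1000 g, 10 °C; erythrocytes washed three times in 0.85% saline and diluted to 1/25 packed volume. Peptide stocks 1.5 mM in 30% DMSO/saline, serially two-fold diluted in saline. Cells added, then incubated 4 h at 37 °C and centrifuged. Supernatant A405 read against 1% Triton X-100 as full lysis; single experiment run in triplicate.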

A further series deals with Klebsiella pneumoniae. The experiment in a line: Antimicrobial activity against Klebsiella pneumoniae 1190901525 after 24 hrs by broth dilution method. The following applies: Klebsiella pneumoniae, 1190901525, 24 h. Format: functional. In a few lines:
as §1

The subject of a further series is Pseudomonas aeruginosa. The experiment in a line: Antimicrobial activity against Pseudomonas aeruginosa ATCC 27853 after 24 hrs by broth dilution method. It is filed as functional. The following applies: ATCC 27853, 24 h. In a few lines: as §1
The next series relates to Escherichia coli. The experiment in a line: Antimicrobial activity against Escherichia coli ATCC 25922 after 24 hrs by broth dilution method. It is filed as functional. The following applies: ATCC 25922, 24 h. A digest of the protocol:
as §1

Another series concerns Staphylococcus aureus. The experiment in a line: Antimicrobial activity against Staphylococcus aureus ATCC 29213 after 24 hrs by broth dilution method. The following applies: ATCC 29213, 24 h. Format: functional. In a few lines: as §1
For another series, the system named is Enterococcus faecalis. The experiment in a line: Antimicrobial activity against Enterococcus faecalis ATCC 29212 after 24 hrs by broth dilution method. It is filed as functional. The following applies: ATCC 29212, 24 h. In a few lines:
as §1

The next series deals with Enterobacter cloacae. As to the kind of experiment: Antimicrobial activity against Enterobacter cloacae 1190900252 after 24 hrs by broth dilution method. It is filed as functional. The following applies: Enterobacter cloacae, 1190900252, 24 h. In a few lines: as §1

This passage reports MIC and HD100 results from ChEMBL document CHEMBL1811906, “Synthesis and evaluation of strand and turn modified ring-extended gramicidin S derivatives” (Bioorg Med Chem, 2011).

Molecules are shown by their SMILES. ≈ marks a conversion by molar mass, not a printed value. Residues, ends and D or L forms follow the SMILES beside them.

`CC(C)C[C@@H]1NC(=O)[C@H](CCCN)NC(=O)[C@H](C(C)C)NC(=O)[C@@H]2CCCN2C(=O)[C@@H](Cc2ccccc2)NC(=O)[C@H](CC(C)C)NC(=O)[C@H](CCCN)NC(=O)[C@H](C(C)C)NC(=O)[C@H](CCCN)NC(=O)[C@H](CC(C)C)NC(=O)[C@@H]2CCCN2C(=O)[C@@H](Cc2ccccc2)NC(=O)[C@H](C(C)C)NC(=O)[C@H](CCCN)NC1=O`: the MIC is 16 µg/mL (≈ 10.1 µM) in the series on Bacillus cereus; over 64 µg/mL in the series with Proteus mirabilis; 8 µg/mL (≈ 5.06 µM) in series [1]; 64 µg/mL (≈ 40.5 µM) in the series on Klebsiella pneumoniae; 64 µg/mL (≈ 40.5 µM) with Pseudomonas aeruginosa; 32 µg/mL (≈ 20.2 µM) in the series on Escherichia coli. Besides, the MIC against Staphylococcus aureus came to 16 µg/mL (≈ 10.1 µM); against Enterococcus faecalis, 8 µg/mL (≈ 5.06 µM); in the series on Enterobacter cloacae it was 64 µg/mL (≈ 40.5 µM). Besides, the HD100 in [2] amounted to 3.9 µM.

As for `CC(C)C[C@@H]1NC(=O)[C@H](CCCN)NC(=O)[C@H](C(C)C)NC(=O)[C@@H]2CCCN2C(=O)[C@@H](Cc2ccccc2)NC(=O)[C@H](CC(C)C)NC(=O)[C@H](CCCN)NC(=O)[C@H](C(C)C)NC(=O)[C@H](CCCN)NC(=O)[C@H](CC(C)C)NC(=O)[C@@H]2CCCN2C(=O)[C@@H](Cc2ccccc2)NC(=O)[C@H](C(C)C)NC(=O)[C@@H](CCCN)NC1=O`, the minimum inhibitory concentration (MIC) is 16 µg/mL (≈ 10.1 µM) with Bacillus cereus; over 64 µg/mL with Proteus mirabilis; 8 µg/mL (≈ 5.06 µM) in [1]; 32 µg/mL (≈ 20.2 µM) against Klebsiella pneumoniae; 8 µg/mL (≈ 5.06 µM) in the series on Pseudomonas aeruginosa; 64 µg/mL (≈ 40.5 µM) against Escherichia coli. Further, the minimum inhibitory concentration (MIC) in the series with Staphylococcus aureus is 8 µg/mL (≈ 5.06 µM); against Enterococcus faecalis, 16 µg/mL (≈ 10.1 µM); with Enterobacter cloacae it was 32 µg/mL (≈ 20.2 µM). Moreover, the HD100 in [2] worked out at 125 µM.

Regarding `CC(C)C[C@@H]1NC(=O)[C@H](CCCN)NC(=O)[C@H](C(C)C)NC(=O)[C@@H]2CCCN2C(=O)[C@@H](Cc2ccccc2)NC(=O)[C@H](CC(C)C)NC(=O)[C@H](CCCN)NC(=O)[C@H](C(C)C)NC(=O)[C@H](CCCN)NC(=O)[C@H](CC(C)C)NC(=O)[C@@H]2O[C@H](CNC(=O)[C@H](C(C)C)NC(=O)[C@H](CCCN)NC1=O)[C@@H](OCc1ccccc1)[C@@H]2OCc1ccccc1`, the minimal inhibitory concentration (MIC) is 2 µg/mL (≈ 1.19 µM) against Bacillus cereus; over 64 µg/mL in the series with Proteus mirabilis; 4 µg/mL (≈ 2.38 µM) in [1]; 32 µg/mL (≈ 19.1 µM) in the series with Klebsiella pneumoniae; 16 µg/mL (≈ 9.54 µM) with Pseudomonas aeruginosa; 16 µg/mL (≈ 9.54 µM) in the series on Escherichia coli. Further, the MIC is 4 µg/mL (≈ 2.38 µM) against Staphylococcus aureus, 8 µg/mL (≈ 4.77 µM) with Enterococcus faecalis and 32 µg/mL (≈ 19.1 µM) against Enterobacter cloacae. Besides, the HD100 in [2] worked out at 15.6 µM.

`CC(C)C[C@@H]1NC(=O)[C@H](CCCN)NC(=O)[C@H](C(C)C)NC(=O)[C@@H]2CCCN2C(=O)[C@@H](Cc2ccccc2)NC(=O)[C@H](CC(C)C)NC(=O)[C@H](CCCN)NC(=O)[C@H](C(C)C)NC(=O)[C@H](CCCN)NC(=O)[C@H](CC(C)C)NC(=O)[C@@H]2O[C@H](CNC(=O)[C@H](C(C)C)NC(=O)[C@H](CCCN)NC1=O)[C@@H](OCc1ccccc1)[C@@H]2O`: the minimum inhibitory concentration (MIC) was 4 µg/mL (≈ 2.52 µM) against Bacillus cereus; over 64 µg/mL against Proteus mirabilis; 4 µg/mL (≈ 2.52 µM) in series [1]; 16 µg/mL (≈ 10.1 µM) with Klebsiella pneumoniae; 16 µg/mL (≈ 10.1 µM) in the series on Pseudomonas aeruginosa; 16 µg/mL (≈ 10.1 µM) against Escherichia coli. Also, the results for the MIC with Staphylococcus aureus, against Enterococcus faecalis and against Enterobacter cloacae were 4 µg/mL (≈ 2.52 µM), 8 µg/mL (≈ 5.04 µM) and 16 µg/mL (≈ 10.1 µM), respectively. For the same molecule, the HD100 in [2] was 15.6 µM.

Consider `CC(C)C[C@@H]1NC(=O)[C@H](CCCN)NC(=O)[C@H](C(C)C)NC(=O)[C@@H]2CCCN2C(=O)[C@@H](Cc2ccccc2)NC(=O)[C@H](CC(C)C)NC(=O)[C@H](CCCN)NC(=O)[C@H](C(C)C)NC(=O)[C@H](CCCN)NC(=O)[C@H](CC(C)C)NC(=O)[C@@H]2O[C@H](CNC(=O)[C@H](C(C)C)NC(=O)[C@H](CCCN)NC1=O)[C@@H](O)[C@@H]2O`, for which the MIC in the series with Bacillus cereus was 4 µg/mL (≈ 2.67 µM); with Proteus mirabilis, over 64 µg/mL; in series [1], 4 µg/mL (≈ 2.67 µM); with Klebsiella pneumoniae it was 16 µg/mL (≈ 10.7 µM); in the series on Pseudomonas aeruginosa, 16 µg/mL (≈ 10.7 µM); in the series on Escherichia coli, 8 µg/mL (≈ 5.34 µM). The minimum inhibitory concentration (MIC) against Staphylococcus aureus turned out to be 8 µg/mL (≈ 5.34 µM); in the series with Enterococcus faecalis it was 8 µg/mL (≈ 5.34 µM); against Enterobacter cloacae, 16 µg/mL (≈ 10.7 µM). Moreover, in series [2], the HD100 stood at 31.3 µM.

On to `CC(C)C[C@@H]1NC(=O)[C@H](CCCN)NC(=O)[C@H](C(C)C)NC(=O)[C@@H]2CCCN2C(=O)[C@@H](Cc2ccccc2)NC(=O)[C@H](CC(C)C)NC(=O)[C@H](CCCN)NC(=O)[C@H](C(C)C)NC(=O)[C@H](CCCN)NC(=O)[C@H](CC(C)C)NC(=O)[C@@H]2O[C@H](CNC(=O)[C@H](C(C)C)NC(=O)[C@@H](CCCN)NC1=O)[C@@H](OCc1ccccc1)[C@@H]2OCc1ccccc1`, for which the minimal inhibitory concentration (MIC) against Bacillus cereus is 8 µg/mL (≈ 4.77 µM); in the series on Proteus mirabilis it was over 64 µg/mL; in series [1], 8 µg/mL (≈ 4.77 µM); in the series on Klebsiella pneumoniae, 32 µg/mL (≈ 19.1 µM); in the series with Pseudomonas aeruginosa, 64 µg/mL (≈ 38.2 µM); with Escherichia coli it was 32 µg/mL (≈ 19.1 µM). In addition, the minimal inhibitory concentration (MIC) against Staphylococcus aureus was determined as 8 µg/mL (≈ 4.77 µM); with Enterococcus faecalis it was 16 µg/mL (≈ 9.54 µM); against Enterobacter cloacae it was 32 µg/mL (≈ 19.1 µM). Besides, the HD100 in series [2] worked out at 500 µM.

On to `CC(C)C[C@@H]1NC(=O)[C@H](CCCN)NC(=O)[C@H](C(C)C)NC(=O)[C@@H]2CCCN2C(=O)[C@@H](Cc2ccccc2)NC(=O)[C@H](CC(C)C)NC(=O)[C@H](CCCN)NC(=O)[C@H](C(C)C)NC(=O)[C@H](CCCN)NC(=O)[C@H](CC(C)C)NC(=O)[C@@H]2O[C@H](CNC(=O)[C@H](C(C)C)NC(=O)[C@@H](CCCN)NC1=O)[C@@H](OCc1ccccc1)[C@@H]2O`, for which the minimal inhibitory concentration (MIC) against Bacillus cereus is 8 µg/mL (≈ 5.04 µM); in the series with Proteus mirabilis, over 64 µg/mL; in [1], 8 µg/mL (≈ 5.04 µM); in the series on Klebsiella pneumoniae, 32 µg/mL (≈ 20.2 µM); in the series on Pseudomonas aeruginosa, 64 µg/mL (≈ 40.3 µM); against Escherichia coli, 32 µg/mL (≈ 20.2 µM). For the same molecule, the MIC against Staphylococcus aureus turned out to be 16 µg/mL (≈ 10.1 µM); in the series with Enterococcus faecalis, 32 µg/mL (≈ 20.2 µM); with Enterobacter cloacae, 32 µg/mL (≈ 20.2 µM). Also, the HD100 in series [2] is 500 µM.

Regarding `CC(C)C[C@@H]1NC(=O)[C@H](CCCN)NC(=O)[C@H](C(C)C)NC(=O)[C@@H]2CCCN2C(=O)[C@@H](Cc2ccccc2)NC(=O)[C@H](CC(C)C)NC(=O)[C@H](CCCN)NC(=O)[C@H](C(C)C)NC(=O)[C@H](CCCN)NC(=O)[C@H](CC(C)C)NC(=O)[C@@H]2O[C@H](CNC(=O)[C@H](C(C)C)NC(=O)[C@@H](CCCN)NC1=O)[C@@H](O)[C@@H]2O`, the minimum inhibitory concentration (MIC) was 64 µg/mL (≈ 42.8 µM) against Bacillus cereus; over 64 µg/mL in the series on Proteus mirabilis; 16 µg/mL (≈ 10.7 µM) in series [1]; over 64 µg/mL in the series with Klebsiella pneumoniae; over 64 µg/mL with Pseudomonas aeruginosa; 64 µg/mL (≈ 42.8 µM) in the series on Escherichia coli. The minimum inhibitory concentration (MIC) is over 64 µg/mL against Staphylococcus aureus, over 64 µg/mL with Enterococcus faecalis and 64 µg/mL (≈ 42.8 µM) with Enterobacter cloacae. For the same molecule, the HD100 in series [2] is over 500 µM.

As to `CC(C)C[C@@H]1NC(=O)[C@H](CCCCN)NC(=O)[C@H](C(C)C)NC(=O)[C@@H]2CCCN2C(=O)[C@@H](Cc2ccc(O)cc2)NC(=O)[C@H](CC(C)C)NC(=O)[C@H](CCCCN)NC(=O)[C@H](C(C)C)NC(=O)[C@H](CCCCN)NC(=O)[C@H](CC(C)C)NC(=O)[C@@H]2CCCN2C(=O)[C@@H](Cc2ccc(O)cc2)NC(=O)[C@H](C(C)C)NC(=O)[C@H](CCCCN)NC1=O` (HELM PEPTIDE1{K.L.K.V.[dY].P.L.K.V.K.L.[dY].P.V}$PEPTIDE1,PEPTIDE1,1:R1-14:R2$$$V2.0), the minimum inhibitory concentration (MIC) with Bacillus cereus is 32 µg/mL (≈ 19.2 µM); in the series with Proteus mirabilis, over 64 µg/mL; in series [1] it was 64 µg/mL (≈ 38.3 µM); against Klebsiella pneumoniae it was over 64 µg/mL; against Pseudomonas aeruginosa, over 64 µg/mL; against Escherichia coli, over 64 µg/mL. Besides, the MIC in the series with Staphylococcus aureus is over 64 µg/mL; in the series with Enterococcus faecalis it was 32 µg/mL (≈ 19.2 µM); against Enterobacter cloacae, over 64 µg/mL. Moreover, the HD100 in [2] was 3.9 µM.
